Source: paper PMC9494671 (ACS Omega, 2022)

Experiments:
[1] = test system: Human colorectal carcinoma cell line (HCT-116); assay: MTT cytotoxicity assay, HCT-116; assay type: cell-based; settings: for IC50: Homo sapiens, HCT-116, 24 h, read-out: IC50 (μM) HCT-116
How it was run: (§1)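 Cells grown in RPMI-1640 with 10% FBS, penicillin 100 units/mL and streptomycin 100 μg/mL at 37 °C, 5% CO2. Seeded at 1.0 × 10^4 cells/well for 48 h, then exposed to a range of test compound concentrations for 24 h, with CA-4 as positive control. MTT (5 mg/mL solution) added for 4 h, formazan dissolved in DMSO, absorbance read at 570 nm. IC50 = 50% growth inhibition, mean ± SD.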

tubulin = assay: In vitro tubulin polymerization inhibition assay; assay type: biochemical; settings: read-out: IC50 (μM) tubulin polymerization inhibition; 4 mg/mL tubulin, 37 °C, OD340, mean ± SD from three independent experiments
[2] = test system: Human hepatocellular carcinoma cell line (HepG2); assay: MTT cytotoxicity assay, HepG2; assay type: cell-based; settings: for IC50: Homo sapiens, HepG2, 24 h, read-out: IC50 (μM) HePG2; for cytotoxic activity, class in words, HepG2: MTT assay
How it was run: as §1

[3] = cited from earlier work
[4] = test system: Human breast adenocarcinoma cell line (MCF-7); assay: MTT cytotoxicity assay, MCF-7; assay type: cell-based; settings: for IC50: Homo sapiens, MCF7, 24 h, read-out: IC50 (μM) MCF-7
How it was run: as §1

[5] = test system: Epitheloid cervix carcinoma cell line (HeLa); assay: MTT cytotoxicity assay, HeLa; assay type: cell-based, human; settings: for IC50: Homo sapiens, 24 h, read-out: IC50 (μM) HeLa
How it was run: as §1

[6] = test system: HepG2, HCT-116, MCF-7, and HeLa cell lines; assay: MTT cytotoxicity assay, statements over the four tested cell lines; assay type: cell-based, human; settings: all tested cell lines
How it was run: as §1

Row | IC50 (tubulin) [µM] | Compound | IC50 [1] [µM] | IC50 [2] [µM] | solubility in water [3] | IC50 [4] [µM] | IC50 [5] [µM] | cytotoxic activity, class in words, HepG2 [2] | cytotoxic effect, class in words, tested cell lines [6] | cytotoxic activity, class in words, HCT-116 ([1]; MTT assay) | cytotoxic activity, class in words, MCF-7 ([4]; MTT assay) | cytotoxic activity, class in words, HeLa ([5]; MTT assay)
1 | 4.5 ± 0.27 | COc1cc(-c2csc(NC(=O)CN3CCNCC3)n2)cc(OC)c1OC [Compound 6a, 2-(Piperazin-1-yl)-N-(4-(3,4,5-trimethoxyphenyl)thiazol-2-yl)acetamide] | 28.9 ± 1.4 | 8.17 ± 0.4 | – | 40.9 ± 2 | 47.7 ± 2.4 | – | – | – | – | –
2 | 5 ± 0.3 | COc1cc(-c2csc(NC(=O)CN3CCN(c4ccc(F)cc4)CC3)n2)cc(OC)c1OC [Compound 6d, 2-(4-(4-Fluorophenyl)piperazin-1-yl)-N-(4-(3,4,5-trimethoxyphenyl)thiazol-2-yl)acetamide] | 15.7 ± 0.8 | 4.03 ± 0.2 | – | 9.64 ± 0.5 | 18.7 ± 0.9 | – | – | – | – | –
3 | 2.95 ± 0.18 | COc1cc(-c2csc(NC(=O)CNC(C)C)n2)cc(OC)c1OC [Compound 5c, 2-(Isopropylamino)-N-(4-(3,4,5-trimethoxyphenyl)thiazol-2-yl)acetamide] | 12.9 ± 0.6 | 11.9 ± 0.6 | – | 15.5 ± 0.8 | 16 ± 0.8 | – | strong (11–20 (strong)) | – | – | –
4 | 2 ± 0.12 | COc1cc(-c2csc(NC(=O)CNc3ccc([N+](=O)[O-])cc3)n2)cc(OC)c1OC [Compound 7c, 2-((4-Nitrophenyl)amino)-N-(4-(3,4,5-trimethoxyphenyl)thiazol-2-yl)acetamide] | 7.3 ± 0.4 | 6.26 ± 0.3 | – | 10 ± 0.5 | 9.85 ± 0.5 | – | – | – | – | –
5 | 5.11 ± 0.31 | CCN1CCN(CCNC(=O)Nc2nc(-c3cc(OC)c(OC)c(OC)c3)cs2)CC1 [Compound 13a, 1-(2-(4-Ethylpiperazin-1-yl)ethyl)-3-(4-(3,4,5-trimethoxyphenyl)thiazol-2-yl)urea] | 20.1 ± 1 | 14.2 ± 0.7 | – | 16.9 ± 0.8 | 32.4 ± 1.6 | strong (11–20 (strong)) | – | strong (11–20 (strong)) | strong (11–20 (strong)) | moderate (21–50 (moderate))

The remaining lines, values behind:

Row | Compound | IC50 (tubulin) [µM] | IC50 [1] [µM] | IC50 [2] [µM] | solubility in water [3] | IC50 [4] [µM] | IC50 [5] [µM] | cytotoxic activity, class in words, HepG2 [2] | cytotoxic effect, class in words, tested cell lines [6] | cytotoxic activity, class in words, HCT-116 ([1]; MTT assay) | cytotoxic activity, class in words, MCF-7 ([4]; MTT assay) | cytotoxic activity, class in words, HeLa ([5]; MTT assay)
6 | COc1ccc(/C=C\c2cc(OC)c(OC)c(OC)c2)cc1O [CA-4, combretastatin A-4, reference compound] | […] | 5.23 ± 0.3 | 4.5 ± 0.2 | weakly soluble in water | 4.17 ± 0.2 | 5.57 ± 0.3 | – | – | – | – | –
7 | CCCCNCC(=O)Nc1nc(-c2cc(OC)c(OC)c(OC)c2)cs1 [Compound 5b, 2-(Butylamino)-N-(4-(3,4,5-trimethoxyphenyl)thiazol-2-yl)acetamide] | – | 24.4 ± 1.2 | 10.9 ± 0.5 | – | 22.8 ± 1.1 | 28.3 ± 1.4 | strong (11–20 (strong)) | – | – | – | –
8 | COc1cc(-c2csc(NC(=O)NCCN3CCOCC3)n2)cc(OC)c1OC [Compound 13b, 1-(2-Morpholinoethyl)-3-(4-(3,4,5-trimethoxyphenyl)thiazol-2-yl)urea] | – | 27.4 ± 1.4 | 25.7 ± 1.3 | – | 32 ± 1.6 | 43.9 ± 2.2 | – | – | – | – | –
9 | COc1cc(-c2csc(NC(=O)CN/N=C3\C(=O)Nc4ccc(C)cc43)n2)cc(OC)c1OC [Compound 9b, (Z)-2-(2-(5-Methyl-2-oxoindolin-3-ylidene)hydrazinyl)-N-(4-(3,4,5-trimethoxyphenyl)thiazol-2-yl)acetamide] | 4.21 ± 0.26 | 9.93 ± 0.5 | 8.04 ± 0.4 | – | 11.6 ± 0.6 | 13.4 ± 0.7 | – | – | – | – | –
10 | COc1cc(-c2csc(NC(=O)NCCCl)n2)cc(OC)c1OC [Compound 11, 1-(2-Chloroethyl)-3-(4-(3,4,5-trimethoxyphenyl)thiazol-2-yl)urea] | – | 86.7 ± 4.3 | 93 ± 4.6 | – | 95.8 ± 4.8 | 89.9 ± 4.5 | – | weak (51–100 (weak)) | – | – | –
11 | COc1cc(-c2csc(NC(=O)CN3CCN(C)CC3)n2)cc(OC)c1OC [Compound 6b, 2-(4-Methylpiperazin-1-yl)-N-(4-(3,4,5-trimethoxyphenyl)thiazol-2-yl)acetamide] | – | 83.7 ± 4.2 | 74.6 ± 3.7 | – | 65.3 ± 3.3 | 87.3 ± 4.4 | – | – | – | – | –
